# Laboratory results: ChEMBL document CHEMBL1126587, “Novel 6-alkoxypurine 2',3'-dideoxynucleosides as inhibitors of the cytopathic effect of the human immunodeficiency virus” (J Med Chem, 1993)
# “And” between values parts separate entries of the source, which are not always exact repeats. Identical values can stand only once.
# Legend:
# L cells [1] = assay: (§1) Percentage of control cell growth was calculated at 100 uM nucleosides after 4 days; format: functional, Mus musculus, L929
# Method in brief: (§2)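 Human sternal marrow D-98 cells or mouse connective tissue L cells exposed to 100 μM nucleoside for 4 days. Growth expressed as % of untreated control, which underwent at least three doublings.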
# MT4 [2] = assay: Anti-Human immunodeficiency virus activity against MT-4 cells; format: functional, cell-based
# Method in brief: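 MT4 cells infected with HTLV-IIIB at 100-fold TCID50 (100-fold the virus stock concentration giving 50% growth inhibition), compound present for 5 days. IC50 from cell growth protection. Each compound run in triplicate at least five times.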
# [3] = as §1; format: functional, Homo sapiens; method in brief: as §2
# [4] = Percentage of D98 cell growth at 100 uM nucleosides after 4 days.; format: functional, Homo sapiens; method in brief: as §2
# MT4 [5] = assay: Percentage of MT-4 cell growth was calculated at 100 uM nucleosides after 5 days.; format: functional, Homo sapiens
# Method in brief: (§3)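 MT4 cells exposed to 100 μM nucleoside for 5 days, growth given as % of untreated control, which underwent at least three doublings.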
# L cells [6] = assay: Percentage of L cell growth at 100 uM nucleosides after 4 days.; format: functional, Mus musculus, L929; method in brief: as §2
# MT4 [7] = assay: Effect of Erythro-9-(2-Hydroxy-3-nonyl) adenine (EHNA) on the Anti-HIV activity in MT-4 cells at 1.0 uM; format: functional, cell-based; settings: Homo sapiens
# Method in brief: (§4)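 Anti-HIV-1 assay in MT4 cells infected with 100-fold TCID50 HTLV-IIIB over 5 days, run with EHNA or coformycin at 0.1 or 1.0 μM to block deaminase; control wells received PBS in their place. IC50 determined; triplicates, at least five runs.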
# MT4 [8] = assay: Effect of Coformycin on the Anti-HIV activity in MT-4 cells at 0.10 uM; format: functional, cell-based; settings: Homo sapiens; method in brief: as §4
# MT4 [9] = assay: Effect of Coformycin on the Anti-HIV activity in MT-4 cells at 1.0 uM; format: functional, cell-based; settings: Homo sapiens; method in brief: as §4
# MT4 [10] = assay: Effect of Erythro-9-(2-Hydroxy-3-nonyl) adenine (EHNA) on the Anti-HIV activity in MT-4 cells at 0.10 uM; format: functional, cell-based; settings: Homo sapiens; method in brief: as §4
# MT4 [11] = assay: Effect of Phosphate buffered saline on the Anti-HIV activity in MT-4 cells; format: functional, cell-based; settings: Homo sapiens; method in brief: as §4
# MT4 [12] = assay: Effect of Coformycin on the Anti-HIV activity in MT-4 cells; format: functional, cell-based; settings: Homo sapiens; method in brief: as §4
# MT4 [13] = assay: Effect of Erythro-9-(2-Hydroxy-3-nonyl) adenine (EHNA) on the Anti-HIV activity in MT-4 cells; format: functional, cell-based, Homo sapiens; method in brief: as §4
# MT4 [14] = assay: Percentage of control cell growth was calculated at 100 uM nucleosides after 5 days; format: functional, Homo sapiens; method in brief: as §3
SMILES,IC50 (MT4 [2]),Control [4],Control (MT4 [5]),Control (L cells [6]),further results
CCCCCCCOc1ncnc2c1ncn2C1CCC(CO)O1 (stereo not given),25 µM,–,–,–,Control (L cells [1]): 34%; Control [3]: 47%
OCC1CCC(n2cnc3c(OCC(F)(F)F)ncnc32)O1 (stereo not given),> 100 µM,82%,100%,82%,–
CCCCCCCCOc1ncnc2c1ncn2C1CCC(CO)O1 (stereo not given),> 32 µM,–,–,–,Control (L cells [1]): 28%; Control [3]: 29%
COc1ncnc2c1ncn2C1CCC(CO)O1 (stereo not given),> 100 µM,97%,100%,96%,–
O=c1[nH]cnc2c1ncn2[C@H]1CC[C@@H](CO)O1 [DIDANOSINE],23 µM,97%,100%,100%,IC50 (MT4 [7]): 31 µM; IC50 (MT4 [8]): 28 µM; IC50 (MT4 [9]): 39 µM; IC50 (MT4 [10]): 30 µM; IC50 (MT4 [11]): 30 µM
CCCCCCOc1ncnc2c1ncn2C1CCC(CO)O1 (stereo not given),18 µM,54%,100%,42%,IC50 (MT4 [12]): > 200 µM; IC50 (MT4 [13]): 25 µM and 60 µM; IC50 (MT4 [11]): 24 µM
CCCCOc1ncnc2c1ncn2C1CCC(CO)O1 (stereo not given),70 µM,85%,100%,68%,IC50 (MT4 [12]): > 200 µM; IC50 (MT4 [13]; mt4): 26 µM and 70 µM; IC50 (MT4 [11]): 38 µM
OCC1CCC(n2cnc3c(OCCF)ncnc32)O1 (stereo not given),> 100 µM,76%,100%,100%,–
C=CCOc1ncnc2c1ncn2C1CCC(CO)O1 (stereo not given),97 µM,68%,100%,70%,–
CC(C)COc1ncnc2c1ncn2C1CCC(CO)O1 (stereo not given),52 µM,98%,100%,98%,–
CCC(C)Oc1ncnc2c1ncn2[C@H]1CC[C@@H](CO)O1 (stereo not given in full),> 100 µM,77%,100%,77%,–
CCCCCCCCCOc1ncnc2c1ncn2C1CCC(CO)O1 (stereo not given),> 5 µM,–,–,–,Control (L cells [1]): 23%; Control [3]: 27%
CCCCCCCCCCOc1ncnc2c1ncn2C1CCC(CO)O1 (stereo not given),> 5 µM,–,–,–,Control (MT4 [14]): 20%; Control (L cells [1]): 6%; Control [3]: <1%
CC[C@H](C)Oc1ncnc2c1ncn2[C@H]1CC[C@@H](CO)O1,80 µM,81%,100%,85%,–
CC(C)Oc1ncnc2c1ncn2C1CCC(CO)O1 (stereo not given),100 µM,74%,100%,72%,–
CCCCCOc1ncnc2c1ncn2C1CCC(CO)O1 (stereo not given),50 µM,60%,100%,48%,–
CCCOc1ncnc2c1ncn2C1CCC(CO)O1 (stereo not given),> 100 µM,87%,100%,87%,–
CCOc1ncnc2c1ncn2C1CCC(CO)O1 (stereo not given),> 100 µM,82%,100%,90%,–
CC[C@@H](C)Oc1ncnc2c1ncn2[C@H]1CC[C@@H](CO)O1,> 100 µM,81%,100%,81%,–
CCC(CC)Oc1ncnc2c1ncn2C1CCC(CO)O1 (stereo not given),> 100 µM,60%,100%,68%,–
CCCC(C)Oc1ncnc2c1ncn2C1CCC(CO)O1 (stereo not given),80 µM,81%,100%,67%,–
C/C=C/COc1ncnc2c1ncn2C1CCC(CO)O1 (stereo not given),59 µM,35%,100%,58%,"IC50 (MT4 [12]): > 200 µM; IC50 (MT4 [13]; Homo sapiens, MT4): 50 µM; IC50 (MT4 [13]; mt4): 80 µM; IC50 (MT4 [11]): 70 µM"
